How the values were obtained:
Assay type in all cases: functional
HL-60(TB) = experiment: Growth inhibition of human HL-60(TB) cells at 10 uM after 48 hrs by sulforhodamine B assay relative to control; details: HL-60, 48 h, read-out: GI
Procedure, shortened: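 Single-dose primary screen at 10 µM across the NCI 60 panel, 48 h continuous exposure. Growth estimated by sulforhodamine B protein staining and reported as percentage growth inhibition relative to untreated control.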

K562 = experiment: Growth inhibition of human K562 cells at 10 uM after 48 hrs by sulforhodamine B assay relative to control; details: K562, 48 h, read-out: GI
Procedure, shortened: (§1)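 NCI-60 primary screen at a single dose of 10 µM with 48 h continuous exposure. Growth or viability read by sulforhodamine B protein staining and expressed as percent growth inhibition versus untreated cells.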

RPMI-8226 = experiment: Growth inhibition of human RPMI8226 cells at 10 uM after 48 hrs by sulforhodamine B assay relative to control; details: RPMI-8226, 48 h, read-out: GI
Procedure, shortened: (§2)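 NCI-60 primary screen at a single 10 µM dose. Continuous 48 h exposure, with growth or viability estimated by sulforhodamine B protein staining. Reported as percent growth inhibition of treated cells relative to untreated growth.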

[1] = Growth inhibition of human HOP92 cells at 10 uM after 48 hrs by sulforhodamine B assay relative to control; details: HOP-92, 48 h, read-out: GI; procedure, shortened: as §1
NCI-H23 = experiment: Growth inhibition of human NCI-H23 cells at 10 uM after 48 hrs by sulforhodamine B assay relative to control; details: NCI-H23, 48 h, read-out: GI; procedure, shortened: as §2
NCI-H460 = experiment: Growth inhibition of human NCI-H460 cells at 10 uM after 48 hrs by sulforhodamine B assay relative to control; details: NCI-H460, 48 h, read-out: GI; procedure, shortened: as §2
NCI-H522 = experiment: Growth inhibition of human NCI-H522 cells at 10 uM after 48 hrs by sulforhodamine B assay relative to control; details: NCI-H522, 48 h, read-out: GI; procedure, shortened: as §2
HCT-116 = experiment: Growth inhibition of human HCT116 cells at 10 uM after 48 hrs by sulforhodamine B assay relative to control; details: HCT-116, 48 h, read-out: GI; procedure, shortened: as §1
SW-620 = experiment: Growth inhibition of human SW620 cells at 10 uM after 48 hrs by sulforhodamine B assay relative to control; details: SW-620, 48 h, read-out: GI; procedure, shortened: as §2
U-251 = experiment: Growth inhibition of human U251 cells at 10 uM after 48 hrs by sulforhodamine B assay relative to control; details: U-251, 48 h, read-out: GI
Procedure, shortened: (§3)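 NCI-60 primary single-dose screen at 10 µM with continuous 48 h exposure. Cell viability/growth read by sulforhodamine B protein staining. Reported as percent growth inhibition relative to untreated cells.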

[2] = Growth inhibition of human LOXIMVI cells at 10 uM after 48 hrs by sulforhodamine B assay relative to control; details: LOX IMVI, read-out: GI; procedure, shortened: as §1
MDA-MB-435 = experiment: Growth inhibition of human MDA-MB-435 cells at 10 uM after 48 hrs by sulforhodamine B assay relative to control; details: MDA-MB-435, 48 h, read-out: GI; procedure, shortened: as §1
SK-MEL-2 = experiment: Growth inhibition of human SK-MEL-2 cells at 10 uM after 48 hrs by sulforhodamine B assay relative to control; details: SK-MEL-2, 48 h, read-out: GI; procedure, shortened: as §2
IGROV-1 = experiment: Growth inhibition of human IGROV1 cells at 10 uM after 48 hrs by sulforhodamine B assay relative to control; details: IGROV-1, 48 h, read-out: GI; procedure, shortened: as §1
[3] = Growth inhibition of human OVCAR3 cells at 10 uM after 48 hrs by sulforhodamine B assay relative to control; details: OVCAR-3, 48 h, read-out: GI; procedure, shortened: as §2
[4] = Growth inhibition of human OVCAR8 cells at 10 uM after 48 hrs by sulforhodamine B assay relative to control; details: OVCAR-8, 48 h, read-out: GI; procedure, shortened: as §2
[5] = Growth inhibition of human NCI-ADR-RES cells at 10 uM after 48 hrs by sulforhodamine B assay relative to control; details: read-out: GI; procedure, shortened: as §2
786-0 = experiment: Growth inhibition of human 786-0 cells at 10 uM after 48 hrs by sulforhodamine B assay relative to control; details: 786-0, 48 h, read-out: GI; procedure, shortened: as §1
TK-10 = experiment: Growth inhibition of human TK10 cells at 10 uM after 48 hrs by sulforhodamine B assay relative to control; details: TK-10, 48 h, read-out: GI; procedure, shortened: as §3
[6] = Growth inhibition of human UO31 cells at 10 uM after 48 hrs by sulforhodamine B assay relative to control; details: UO-31, 48 h, read-out: GI; procedure, shortened: as §3
PC-3 = experiment: Growth inhibition of human PC3 cells at 10 uM after 48 hrs by sulforhodamine B assay relative to control; details: PC-3, 48 h, read-out: GI; procedure, shortened: as §2
MCF7 = experiment: Growth inhibition of human MCF7 cells at 10 uM after 48 hrs by sulforhodamine B assay relative to control; details: MCF7, 48 h, read-out: GI; procedure, shortened: as §1
T47D = experiment: Growth inhibition of human T47D cells at 10 uM after 48 hrs by sulforhodamine B assay relative to control; details: read-out: GI; procedure, shortened: as §2
MDA-MB-468 = experiment: Growth inhibition of human MDA-MB-468 cells at 10 uM after 48 hrs by sulforhodamine B assay relative to control; details: MDA-MB-468, 48 h, read-out: GI; procedure, shortened: as §2
[7] = Growth inhibition of human SF295 cells at 10 uM after 48 hrs by sulforhodamine B assay relative to control; details: SF-295, 48 h, read-out: GI; procedure, shortened: as §2
CCRF-CEM = experiment: Growth inhibition of human CCRF-CEM cells at 10 uM after 48 hrs by sulforhodamine B assay relative to control; details: read-out: GI; procedure, shortened: as §1
[8] = Growth inhibition of human MOLT4 cells at 10 uM after 48 hrs by sulforhodamine B assay relative to control; details: MOLT-4, 48 h, read-out: GI; procedure, shortened: as §2
SR = experiment: Growth inhibition of human SR cells at 10 uM after 48 hrs by sulforhodamine B assay relative to control; details: read-out: GI; procedure, shortened: as §2
[9] = Growth inhibition of human HCT15 cells at 10 uM after 48 hrs by sulforhodamine B assay relative to control; details: HCT-15, 48 h, read-out: GI; procedure, shortened: as §1
HT-29 = experiment: Growth inhibition of human HT-29 cells at 10 uM after 48 hrs by sulforhodamine B assay relative to control; details: HT-29, 48 h, read-out: GI; procedure, shortened: as §1
[10] = Growth inhibition of human SF539 cells at 10 uM after 48 hrs by sulforhodamine B assay relative to control; details: SF-539, 48 h, read-out: GI; procedure, shortened: as §2
SK-MEL-5 = experiment: Growth inhibition of human SK-MEL-5 cells at 10 uM after 48 hrs by sulforhodamine B assay relative to control; details: SK-MEL-5, 48 h, read-out: GI; procedure, shortened: as §2
CAKI-1 = experiment: Growth inhibition of human CAKI-1 cells at 10 uM after 48 hrs by sulforhodamine B assay relative to control; details: CAKI-1, 48 h, read-out: GI; procedure, shortened: as §1
[11] = Growth inhibition of human RXF393 cells at 10 uM after 48 hrs by sulforhodamine B assay relative to control; details: RXF 393, 48 h, read-out: GI; procedure, shortened: as §2
[12] = Growth inhibition of human BT549 cells at 10 uM after 48 hrs by sulforhodamine B assay relative to control; details: BT-549, 48 h, read-out: GI; procedure, shortened: as §1
[13] = Growth inhibition of human OVCAR4 cells at 10 uM after 48 hrs by sulforhodamine B assay relative to control; details: OVCAR-4, 48 h, read-out: GI; procedure, shortened: as §2
Malme-3M = experiment: Growth inhibition of human MALME-3M cells at 10 uM after 48 hrs by sulforhodamine B assay relative to control; details: read-out: GI; procedure, shortened: as §1
[14] = Growth inhibition of human UACC257 cells at 10 uM after 48 hrs by sulforhodamine B assay relative to control; details: UACC-257, 48 h, read-out: GI; procedure, shortened: as §3

Row | SMILES | inhibition of growth at 10 µM (HL-60(TB)) [%] | inhibition of growth at 10 µM (RPMI-8226) [%] | inhibition of growth at 10 µM (NCI-H522) [%] | inhibition of growth at 10 µM (HCT-116) [%] | inhibition of growth at 10 µM (SW-620) [%] | inhibition of growth at 10 µM (U-251) [%] | inhibition of growth at 10 µM [2] [%] | inhibition of growth at 10 µM (MDA-MB-435) [%] | inhibition of growth at 10 µM (SK-MEL-2) [%] | inhibition of growth at 10 µM [3] [%] | inhibition of growth at 10 µM [5] [%] | inhibition of growth at 10 µM (PC-3) [%] | inhibition of growth at 10 µM (MCF7) [%] | inhibition of growth at 10 µM (T47D) [%] | inhibition of growth at 10 µM (MDA-MB-468) [%] | inhibition of growth at 10 µM [7] [%] | inhibition of growth at 10 µM (CCRF-CEM) [%] | inhibition of growth at 10 µM [8] [%] | inhibition of growth at 10 µM (SR) [%] | inhibition of growth at 10 µM (CAKI-1) [%] | further results
1 | C=CCOc1cc2oc(-c3ccc(Cl)cc3)cc(=O)c2c(OC)c1C=O | 75 | 96 | 93 | 89 | 69 | 68 | 99 | 73 | 75 | 81 | 78 | 76 | 85 | 72 | 91 |  |  |  |  |  | inhibition of growth at 10 µM (K562): 76%; inhibition of growth at 10 µM [1]: 97%; inhibition of growth at 10 µM (NCI-H23): 61%; inhibition of growth at 10 µM (NCI-H460): 61%; inhibition of growth at 10 µM (IGROV-1): 62%; inhibition of growth at 10 µM [4]: 66%; inhibition of growth at 10 µM (786-0): 65%; inhibition of growth at 10 µM (TK-10): 73%; inhibition of growth at 10 µM [6]: 74%
2 | COc1ccc(-c2cc(=O)c3c(OC)c4ccoc4cc3o2)cc1 |  |  |  |  |  | 62 |  |  |  |  |  |  |  |  |  | 60 |  |  |  |  | inhibition of growth at 10 µM [6]: 62%
3 | COc1c2c(c(Br)c3occc13)O/C(=C\c1ccccc1)C2=O | 64 | 94 | 62 | 77 | 60 | 73 | 65 | 74 | 88 | 86 | 79 | 66 | 84 |  | 93 | 65 | 79 | 85 | 79 | 87 | inhibition of growth at 10 µM (NCI-H23): 78%; inhibition of growth at 10 µM (NCI-H460): 83%; inhibition of growth at 10 µM [9]: 60%; inhibition of growth at 10 µM (HT-29): 72%; inhibition of growth at 10 µM [10]: 75%; inhibition of growth at 10 µM (SK-MEL-5): 67%; inhibition of growth at 10 µM [4]: 70%; inhibition of growth at 10 µM [11]: 93%; inhibition of growth at 10 µM (TK-10): 61%; inhibition of growth at 10 µM [12]: 66%
4 | COc1ccc(/C=C2\Oc3c(c(OC)c4ccoc4c3Br)C2=O)cc1 |  | 71 |  | 62 |  |  |  |  |  |  |  |  | 60 |  |  |  |  | 67 | 60 | 61 | inhibition of growth at 10 µM [10]: 60%
5 | C=CCOc1cc2oc(-c3ccc(OC)cc3)cc(=O)c2c(OC)c1C=O |  |  |  |  |  |  |  |  |  |  |  |  |  |  |  |  |  |  |  |  | inhibition of growth at 10 µM [1]: 66%
6 | COc1ccc(/C=C/c2cc(=O)c3c(OC)c4ccoc4c(Br)c3o2)cc1 |  |  | 62 |  |  |  |  |  |  |  |  |  |  |  |  |  |  |  |  |  | 
7 | COc1ccc(/C=C/c2oc3c(OC)c4occc4c(OC)c3c(=O)c2CN2CCOCC2)cc1 |  | 61 |  |  |  |  |  |  |  |  |  |  |  |  |  |  | 87 | 66 |  |  | inhibition of growth at 10 µM (SK-MEL-5): 84%
8 | COc1c2ccoc2c(Br)c2oc(-c3ccc(Cl)cc3)cc(=O)c12 |  |  |  |  |  |  |  |  |  |  |  |  |  |  |  |  |  |  |  |  | inhibition of growth at 10 µM [13]: 72%
9 | COc1c(C(=O)/C=C/c2ccc(Cl)cc2)c(O)cc2occc12 |  | 66 |  |  |  |  |  |  |  |  |  |  | 64 | 67 |  |  | 60 |  | 63 |  | 
10 | COc1c2c(c(Br)c3occc13)O/C(=C\c1ccc(Cl)cc1)C2=O | 74 | 91 | 64 | 83 | 63 | 62 | 65 | 82 | 84 | 67 | 61 | 69 | 79 | 60 | 80 | 67 | 79 | 85 | 82 | 80 | inhibition of growth at 10 µM (HT-29): 63%; inhibition of growth at 10 µM (Malme-3M): 65%; inhibition of growth at 10 µM [14]: 61%; inhibition of growth at 10 µM [11]: 78%

From ChEMBL document CHEMBL3286372, “Design, synthesis and structure-activity relationship of novel semi-synthetic flavonoids as antiproliferative agents” (2014)
